Test results published in ChEMBL document CHEMBL4433205, “Dual Pharmacophores Explored via Structure-Activity Relationship (SAR) Matrix: Insights into Potent, Bifunctional Opioid Ligand Design” (J Med Chem, 2019).
Active and inactive are the calls of the source.

Key:
[1] = molecular target: Delta-type opioid receptor (Rattus norvegicus) (UniProt P33533); assay: Agonist activity at rat delta opioid receptor expressed in rat C6 cell membranes assessed as stimulation of [35S]GTPgammaS binding incubated for 1 hr relative to DPDPE; type: functional
Mu-type opioid receptor [2] = molecular target: T1, Mu-type opioid receptor (Rattus norvegicus, UniProt P33535); assay: (§1) Agonist activity at rat mu opioid receptor expressed in rat C6 cell membranes assessed as stimulation of [35S]GTPgammaS binding measured after 1 hr; type: functional
Outline: (§2)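 Membranes (10–20 μg protein/tube) from stably transfected cells incubated 1 h at 25°C in 50 mM Tris-HCl, 100 mM NaCl, 5 mM MgCl2, pH 7.4, with 0.1 nM [35S]-GTPγS, 30 μM GDP and varying test concentrations; filtration, scintillation counting.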

Rattus norvegicus = species on record: Rattus norvegicus; assay: Selectivity ratio of Ki for rat delta opioid receptor expressed in rat C6 cell membranes to Ki for rat mu opioid receptor expressed in rat C6 cell membranes; type: cell-based
Outline: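 Competition binding against 0.2 nM [3H]-diprenorphine, using C6 membranes expressing rat MOR or rat DOR (20 μg protein/tube). Run in 50 mM Tris-HCl pH 7.4, 1 h at room temperature with shaking, then filtration and scintillation counting. Nonspecific binding with 10 μM naloxone.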

Mus musculus [3] = assay: Antinociceptive activity in C57BL/6 mouse assessed as increase in latency to tail withdrawal by measuring time of action at 10 mg/kg, ip administered as bolus dose by warm water tail withdrawal assay; type: functional
Outline: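 Male C57BL/6 mice; saline ip, baseline 30 min later, then single 10 mg/kg ip bolus in 5% DMSO/saline. Tail withdrawal in 50°C water (20 s cutoff) at 5, 15, 30 min and every 30 min until return to baseline; duration = time from dosing to baseline return, done only for fully active compounds.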

Mu-type opioid receptor [4] = molecular target: T1, Mu-type opioid receptor; assay: Displacement of [3H]diprenorphine from rat mu opioid receptor expressed in rat C6 cell membranes measured after 1 hr by liquid scintillation counting method
Outline: (§3)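 Competition with 0.2 nM [3H]-diprenorphine on membranes (20 μg protein/tube) from stably transfected cells in 50 mM Tris-HCl pH 7.4, 1 h at room temperature with shaking; GF/C filtration, three washes, scintillation counting. Nonspecific binding defined with 10 μM naloxone.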

[5] = molecular target: T2, Delta-type opioid receptor (Rattus norvegicus, UniProt P33533); assay: Displacement of [3H]diprenorphine from rat delta opioid receptor expressed in rat C6 cell membranes measured after 1 hr by liquid scintillation counting method
[6] = Lipophilicity, log P of the compound; type: physicochemical; settings: octanol/water
Mus musculus [7] = assay: Antinociceptive activity in C57BL/6 mouse assessed as increase in latency to tail withdrawal up to 10 mg/kg, ip administered at 30 mins interval measured during compound dosing by warm water tail withdrawal assay relative to control; type: functional
Outline: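 Male C57BL/6 mice, 20–30 g, 8–16 weeks. Saline ip, baseline latency 30 min later; then cumulative ip doses 1, 3.2, 10 mg/kg in 5% DMSO/saline at 30 min intervals, latency read 30 min after each. Tail tip (2–3 cm) in 50°C water, 20 s cutoff; expressed as % MPE (MPE = 20 s).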

[8] = molecular target: Mu-type opioid receptor (Rattus norvegicus) (UniProt P33535); assay: Agonist activity at rat mu opioid receptor expressed in rat C6 glioma cell membranes assessed as stimulation of [35S]GTPgammaS binding measured after 1 hr relative to DAMGO; type: functional
[9] = molecular target: T3, Kappa-type opioid receptor (Homo sapiens, UniProt P41145); assay: Agonist activity at human kappa opioid receptor expressed in CHO cell membranes assessed as stimulation of [35S]GTPgammaS binding measured after 1 hr; type: functional
[10] = molecular target: T2, Delta-type opioid receptor; assay: Agonist activity at rat delta opioid receptor expressed in rat C6 cell membranes assessed as stimulation of [35S]GTPgammaS binding measured after 1 hr; type: functional
[11] = molecular target: T3, Kappa-type opioid receptor; assay: Displacement of [3H]diprenorphine from human kappa opioid receptor expressed in CHO cell membranes measured after 1 hr by liquid scintillation counting method; outline: as §3
[12] = molecular target: T3, Kappa-type opioid receptor; assay: Agonist activity at human kappa opioid receptor expressed in CHO cell membranes assessed as stimulation of [35S]GTPgammaS binding to G protein incubated for 1 hr relative to U69,593; type: functional
[13] = molecular target: Delta-type opioid receptor (Rattus norvegicus) (UniProt P33533); assay: Agonist activity at rat delta opioid receptor expressed in C6 cell membranes assessed as stimulation of [35S]GTPgammaS binding at 1 uM incubated for 1 hr relative to SNC80; type: functional
Outline: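 Rat DOR in C6 glioma membranes, [35S]-GTPγS binding (0.1 nM, 30 μM GDP, 1 h, 25°C). SNC80 concentration–response run alone and with 1 μM test compound present; stimulation expressed relative to SNC80. Ke = compound concentration/(EC50 shift − 1). Mean of ≥3 assays in duplicate.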

[14] = molecular target: Delta-type opioid receptor (Rattus norvegicus) (UniProt P33533); assay: Antagonist activity at rat delta opioid receptor expressed in rat C6 cell membranes assessed as inhibition of SNC80-induced [35S] GTPgammaS binding measured after 1 hr; type: functional
Outline: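 Membranes from rat C6 glioma cells stably expressing rat DOR; [35S]-GTPγS (0.1 nM) binding stimulated by SNC80 concentration–response, alone or with test compound at 1 μM, 1 h at 25°C in 50 mM Tris-HCl, 100 mM NaCl, 5 mM MgCl2, pH 7.4, with 30 μM GDP; filtration and scintillation counting.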

[15] = molecular target: Mu-type opioid receptor (Rattus norvegicus) (UniProt P33535); assay: as §1; type: functional; outline: as §2

T3 sequence (P41145 whole entry): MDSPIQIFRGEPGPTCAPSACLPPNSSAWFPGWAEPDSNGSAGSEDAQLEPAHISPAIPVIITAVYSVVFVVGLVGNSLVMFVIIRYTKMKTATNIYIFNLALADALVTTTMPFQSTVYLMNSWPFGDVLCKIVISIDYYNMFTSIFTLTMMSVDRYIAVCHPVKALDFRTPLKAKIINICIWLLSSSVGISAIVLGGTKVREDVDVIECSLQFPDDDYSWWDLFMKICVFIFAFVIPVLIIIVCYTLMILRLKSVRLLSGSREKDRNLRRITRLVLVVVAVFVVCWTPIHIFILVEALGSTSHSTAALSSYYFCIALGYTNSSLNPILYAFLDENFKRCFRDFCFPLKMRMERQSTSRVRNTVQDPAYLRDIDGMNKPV
Chain of Mu-type opioid receptor (Rattus norvegicus) (P33535 whole entry): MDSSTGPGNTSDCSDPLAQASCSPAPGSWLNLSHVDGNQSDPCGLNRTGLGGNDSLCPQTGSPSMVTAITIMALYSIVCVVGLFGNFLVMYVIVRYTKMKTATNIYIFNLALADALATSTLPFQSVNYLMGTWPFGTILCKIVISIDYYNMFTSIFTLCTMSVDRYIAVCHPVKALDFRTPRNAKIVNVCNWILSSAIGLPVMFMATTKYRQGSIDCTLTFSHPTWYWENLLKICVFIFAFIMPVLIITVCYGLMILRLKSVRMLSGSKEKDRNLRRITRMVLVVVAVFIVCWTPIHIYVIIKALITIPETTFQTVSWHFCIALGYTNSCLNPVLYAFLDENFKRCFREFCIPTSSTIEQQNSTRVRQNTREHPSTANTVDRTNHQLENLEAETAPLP
T1 sequence (P33535 whole entry): as above
Chain of Delta-type opioid receptor (Rattus norvegicus) (P33533 whole entry): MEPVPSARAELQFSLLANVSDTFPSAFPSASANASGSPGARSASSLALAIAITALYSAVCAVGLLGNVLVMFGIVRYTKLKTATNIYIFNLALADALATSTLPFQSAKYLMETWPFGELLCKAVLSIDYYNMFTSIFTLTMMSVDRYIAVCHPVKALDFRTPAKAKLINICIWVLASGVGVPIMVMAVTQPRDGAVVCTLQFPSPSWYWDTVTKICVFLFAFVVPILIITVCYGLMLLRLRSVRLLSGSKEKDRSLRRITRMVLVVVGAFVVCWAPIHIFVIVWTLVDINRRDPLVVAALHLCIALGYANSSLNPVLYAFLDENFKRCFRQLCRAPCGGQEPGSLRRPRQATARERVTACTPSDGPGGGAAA
T2 sequence (P33533 whole entry): as above

Compound | Efficacy [1] | EC50 (Mu-type opioid receptor [2]) [nM] | Ratio Ki (Rattus norvegicus) | Time (Mus musculus [3]) [min] | Ki (Mu-type opioid receptor [4]) [nM] | Ki [5] [nM] | logP [6] | MPE (Mus musculus [7]) | Efficacy [8] | EC50 ([9]; read-out: EC50) [nM] | EC50 ([10]; c6) | Ki [11] [nM] | Efficacy [12] | Activity [13] [%] | Ke [14] [nM] | EC50 ([9]; cho) | Activity [15] | EC50 ([10]; read-out: EC50) [nM]
CC(=O)N1CC[C@@H](NC(=O)[C@@H](N)Cc2c(C)cc(O)cc2C)c2cc(CN3CCc4ccccc4C3)ccc21.O=C(O)C(F)(F)F | inactive | 6 | 5 | 240 | 0.19 | 0.89 | 3.2 | 100% | 96% | 190 | Not Active | 0.78 | 41% | – | – | – | – | –
Cc1cc(O)cc(C)c1C[C@H](N)C(=O)N[C@@H]1CCNc2ccc(Cc3ccccc3)cc21.O=C(O)C(F)(F)F | – | – | – | 120 | – | – | 3.8 | 100% | – | – | – | – | – | – | – | – | – | –
Cc1cc(O)cc(C)c1C[C@H](N)C(=O)N[C@@H]1CCN(S(C)(=O)=O)c2ccc(CN3CCc4ccccc4C3)cc21.O=C(O)C(F)(F)F | inactive | 0.12 | 9 | 90 | 0.11 | 0.98 | 3.1 | 100% | 114% | 45 | Not Active | 1.1 | 51% | 100 | 0.85 | – | – | –
Cc1cc(O)cc(C)c1C[C@H](N)C(=O)N[C@@H]1CCN(C(=O)c2ccccc2)c2ccc(Cc3ccc4ccccc4c3)cc21.O=C(O)C(F)(F)F | – | 7.9 | – | 150 | 0.26 | 0.46 | – | 100% | 57% | – | Not Active | 160 | inactive | – | – | Not Active | – | –
CC(=O)N1CC[C@@H](NC(=O)[C@@H](N)Cc2c(C)cc(O)cc2C)c2cc(Cc3ccc4c(c3)OCCO4)ccc21.O=C(O)C(F)(F)F | inactive | 13 | 2 | – | 0.38 | 0.83 | 3.1 | 75% | 45% | – | Not Active | 142 | inactive | – | – | Not Active | – | –
Cc1cc(O)cc(C)c1C[C@H](N)C(=O)N[C@@H]1CCN(S(C)(=O)=O)c2ccc(Cc3cc4ccccc4o3)cc21.O=C(O)C(F)(F)F | inactive | 0.34 | 20 | – | 0.05 | 1 | 3.8 | inactive | 102% | > 500 | Not Active | 8 | 61% | – | – | – | – | –
Cc1cc(O)cc(C)c1C[C@H](N)C(=O)N[C@@H]1CCN(C(=O)c2ccccc2)c2ccc(Cc3ccc4c(c3)OCCO4)cc21.O=C(O)C(F)(F)F | inactive | – | 0.2 | – | 1.5 | 0.22 | 4.4 | inactive | inactive | > 500 | Not Active | 240 | 60% | – | – | – | inactive | –
Cc1cc(O)cc(C)c1C[C@H](N)C(=O)N[C@@H]1CCN(S(C)(=O)=O)c2ccc(Cc3ccccc3)cc21.O=C(O)C(F)(F)F | 22% | 0.23 | 7 | 60 | 0.06 | 0.41 | 3.3 | 100% | 98% | 121 | – | 8 | 60% | – | – | – | – | 12
Cc1cc(O)cc(C)c1C[C@H](N)C(=O)N[C@@H]1CCN(C(=O)C2CC2)c2ccc(CN3CCc4ccccc4C3)cc21.O=C(O)C(F)(F)F | inactive | 0.52 | 7 | – | 0.12 | 0.88 | 3.8 | 60% | 95% | – | Not Active | 40 | inactive | – | – | Not Active | – | –
Cc1cc(O)cc(C)c1C[C@H](N)C(=O)N[C@@H]1CCN(S(C)(=O)=O)c2ccc(Cc3ccc4ccccc4c3)cc21.O=C(O)C(F)(F)F | inactive | 0.23 | 24 | – | 0.04 | 0.95 | 4.4 | inactive | 102% | – | Not Active | 27 | inactive | – | – | Not Active | – | –
